Source: ChEMBL document CHEMBL1128222, “Novel inhibitors for multidrug resistance: 1,3,5-triazacycloheptanes” (J Med Chem, 1995)

What was measured:
P388/ADR [1] = assay: In vitro relative vinblastin uptake into P388/ADR (murine leukemia/multidrug resistant) cells following 10 uM treatment.; type: functional, Mus musculus
Method in brief: (§1)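 10^6 P388/S or P388/ADR cells in 1 mL of 20 mM Hepes-buffered medium, pH 7.4. They are incubated with 4.6 kBq [3H]vinblastine with or without 10 μM compound (DMSO final 1%) at 37 °C for 30 min. Cells are then chilled, pelleted at 2 °C and washed twice in cold PBS. They are solubilized in NaOH and counted. The value is uptake relative to untreated cells.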

P388/S [2] = assay: In vitro relative vinblastin uptake into P388/s (murine leukemia) cells following 10 uM treatment.; type: functional, Mus musculus; method in brief: as §1
P388/S [3] = assay: Evaluation of inhibitory activity and cisplatin against drug sensitive P388 cells (P388/S) cells; type: functional, cell-based, Mus musculus; details: Mus musculus, P388/S
Method in brief: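 P388/S or P388/ADR cells at 10^5 cells/mL in RPMI-1640/10% FCS medium. They receive graded adriamycin, mitomycin C or cisplatin, alone or together with 2.5 μM modulator, for 48 h (DMSO final 0.25%). Growth is read by MTT and the antitumor-drug IC50 is reported.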

P388/ADR [4] = assay: Evaluation of inhibitory activity and adriamycin against multidrug resistant P388 cells (P388/ADR) cells; details: Mus musculus
P388/S [5] = assay: Evaluation of inhibitory activity against drug sensitive P388 cells (P388/S) cells; type: functional, cell-based; details: Mus musculus
Method in brief: (§2)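 P388/S and P388/ADR murine leukemia cells are maintained by weekly intraperitoneal passage in female CDF1 mice. For the assay they are seeded at 10^5 cells/mL in RPMI-1640 with 10% FCS, 20 μM β-mercaptoethanol and 100 μg/mL kanamycin. Vinblastine is given with or without modulator (0–5.0 μM; DMSO final 0.25%) for 48 h. Growth is read by MTT and vinblastine IC50 is reported.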

P388/ADR [6] = assay: Evaluation of inhibitory activity against multidrug resistant P388 cells (P388/ADR) cells; type: functional, cell-based, Mus musculus; details: Mus musculus, P388/ADR; method in brief: as §2

Row | SMILES | Relative uptake (P388/ADR [1]) | Relative uptake (P388/S [2]) | further results
1 | CSC1=NC(=O)N(Cc2cccc(Cl)c2)CCN1Cc1cccc(Cl)c1 | 6.75 | 1.16 | 
2 | O=C1NC(=S)N(Cc2ccccc2)CCN1Cc1ccccc1 | 2.11 | 1.2 | 
3 | COc1ccc(CN2CCN(Cc3ccc(OC)c(OC)c3)C(=O)NC2=O)cc1OC | 1.16 | 0.93 | 
4 | COc1ccc(CN2CCN(Cc3ccc(OC)c(OC)c3)C(=S)NC2=S)cc1OC | 5.26 | 1.21 | 
5 | O=C1NC(=S)N(Cc2ccc(Cl)cc2)CCN1Cc1ccc(Cl)cc1 | 5.35 | 1.3 | 
6 | S=C1NC(=S)N(Cc2cccc(Cl)c2)CCN1Cc1cccc(Cl)c1 | 5.34 | 1.34 | 
7 | COc1ccc(CN2CCCN(Cc3ccc(OC)c(OC)c3)C(=O)NC2=O)cc1OC | 1.11 | 1.06 | 
8 | COc1ccc(CN2CCN(Cc3ccc(OC)c(OC)c3)C(=S)NC2=O)cc1OC | 2.36 | 1.14 | 
9 | CSC1=NC(=O)N(Cc2ccccc2)CCN1Cc1ccccc1 | 2.13 | 1.37 | 
10 | COc1ccc(CN2CCN(Cc3ccc(OC)c(OC)c3)C(SC)=NC2=O)cc1OC | 1.14 | 1.04 | 
11 | COc1cccc2c1C(=O)c1c(O)c3c(c(O)c1C2=O)C[C@@](O)(C(=O)CO)C[C@@H]3OC1C[C@H](N)[C@H](O)[C@H](C)O1.CSC1=NC(=O)N(Cc2ccc(Cl)cc2)CCN1Cc1ccc(Cl)cc1 (some centres not stated) |  |  | IC50 (P388/S [3]): 13 nM; IC50 (P388/ADR [4]): 90 nM
12 | S=C1NC(=S)N(Cc2ccccc2)CCN1Cc1ccccc1 | 4.16 | 1.26 | 
13 | CO[C@@]12[C@H](COC(N)=O)C3=C(C(=O)C(C)=C(N)C3=O)N1C[C@@H]1N[C@@H]12 [MITOMYCIN] |  |  | IC50 (P388/S [5]): 48 nM; IC50 (P388/ADR [6]): 535 nM
14 | O=C1NC(=O)N(Cc2ccc(Cl)cc2)CCN1Cc1ccc(Cl)cc1 | 3.44 | 1.22 | 
15 | O=C1NC(=S)N(Cc2cccc(Cl)c2)CCN1Cc1cccc(Cl)c1 | 6.14 | 1.26 | 
16 | O=C1NC(=O)N(Cc2cccc(Cl)c2)CCCN1Cc1cccc(Cl)c1 | 2.62 | 1.12 | 
17 | COC12[C@H](COC(N)=O)C3=C(C(=O)C(C)=C(N)C3=O)N1C[C@@H]1N[C@@H]12.CSC1=NC(=O)N(Cc2ccc(Cl)cc2)CCN1Cc1ccc(Cl)cc1 |  |  | IC50 (P388/S [3]): 44 nM; IC50 (P388/ADR [4]): 264 nM
18 | O=C1NC(=O)N(Cc2ccccc2)CCN1Cc1ccccc1 | 1.41 | 1.09 | 
19 | O=C1NC(=O)N(Cc2ccccc2)CCCN1Cc1ccccc1 | 1.78 | 0.93 | 
20 | O=C1NC(=O)N(Cc2ccc(Cl)cc2)CCCN1Cc1ccc(Cl)cc1 | 2.86 | 1.17 | 
21 | O=C1NC(=O)N(Cc2cccc(Cl)c2)CCN1Cc1cccc(Cl)c1 | 1.05 | 1.2 | 
22 | COc1cccc2c1C(=O)c1c(O)c3c(c(O)c1C2=O)C[C@@](O)(C(=O)CO)C[C@@H]3O[C@H]1C[C@H](N)[C@H](O)[C@H](C)O1 [DOXORUBICIN] |  |  | IC50 (P388/S [5]): 19 nM; IC50 (P388/ADR [6]): 360 nM
23 | CSC1=NC(=S)N(Cc2ccccc2)CCN1Cc1ccccc1 | 3.44 | 1.19 | 
24 | Clc1ccc(CNCCNCc2ccc(Cl)cc2)cc1 | 2.62 | 1.04 | 
25 | COc1ccc(CCN(C)CCCC(C#N)(c2ccc(OC)c(OC)c2)C(C)C)cc1OC (configuration not stated) [VERAPAMIL] | 5.7 | 1.02 | 
26 | S=C1NC(=S)N(Cc2ccc(Cl)cc2)CCN1Cc1ccc(Cl)cc1 | 6 | 1.48 | 
